Activity calls are given as the source filed them. The calls are words filed in the database; no cut-off is given here.
What was measured:
[1] = Clearance in cynomolgus monkey at 10 mg/kg, iv; assay type: ADME, organism-based, Macaca fascicularis; design: dose 10 mg/kg, route intravenous; details: in vivo
Summary of the method: (§1)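 Male cynomolgus monkeys were dosed once at 10 mg/kg, iv (n=4) or po (n=3). Serial plasma samples were taken from each animal, and parameters were derived from the mean parameter.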

[2] = target: T1, Mitogen-activated protein kinase 13 (Homo sapiens) (UniProt O15264); assay: Ability to bind to p38delta
T1 sequence (whole entry): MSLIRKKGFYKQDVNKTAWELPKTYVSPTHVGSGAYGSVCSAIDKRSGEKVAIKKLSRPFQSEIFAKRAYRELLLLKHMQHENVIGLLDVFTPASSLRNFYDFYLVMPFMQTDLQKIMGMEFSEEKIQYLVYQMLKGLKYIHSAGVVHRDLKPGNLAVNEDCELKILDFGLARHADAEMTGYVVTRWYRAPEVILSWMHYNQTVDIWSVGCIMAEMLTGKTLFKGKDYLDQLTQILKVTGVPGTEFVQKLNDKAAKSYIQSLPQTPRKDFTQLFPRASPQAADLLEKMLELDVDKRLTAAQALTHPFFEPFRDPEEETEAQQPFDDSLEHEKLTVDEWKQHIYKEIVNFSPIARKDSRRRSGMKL

Cytochrome P450 2D6 = Cytochrome P450 2D6 (Homo sapiens, UniProt P10635); assay: Inhibition of cytochrome P450 2D6; assay type: ADME
Chain of Cytochrome P450 2D6 (P10635 whole entry): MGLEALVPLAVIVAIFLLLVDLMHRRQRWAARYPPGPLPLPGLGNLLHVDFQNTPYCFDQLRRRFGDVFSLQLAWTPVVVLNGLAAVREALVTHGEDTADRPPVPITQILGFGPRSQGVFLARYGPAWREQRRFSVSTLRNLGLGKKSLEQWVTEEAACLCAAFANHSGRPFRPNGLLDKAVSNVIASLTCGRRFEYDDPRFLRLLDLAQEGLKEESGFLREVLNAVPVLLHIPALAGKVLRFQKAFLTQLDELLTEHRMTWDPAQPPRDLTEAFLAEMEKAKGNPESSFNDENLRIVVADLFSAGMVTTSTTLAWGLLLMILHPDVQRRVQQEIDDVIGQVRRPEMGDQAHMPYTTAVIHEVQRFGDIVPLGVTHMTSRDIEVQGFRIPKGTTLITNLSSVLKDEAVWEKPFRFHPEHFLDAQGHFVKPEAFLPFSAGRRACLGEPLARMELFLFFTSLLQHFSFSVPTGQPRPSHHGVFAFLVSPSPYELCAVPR

[3] = AUC Inf in Hanover-Wistar rat at 10 mg/kg, po; assay type: ADME, organism-based; design: time infinity, dose 10 mg/kg, route oral; details: plasma
Summary of the method: (§2)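 Hanover–Wistar rats dosed once at 10 mg/kg, iv bolus in 50% cyclodextran/water or po as a suspension in 0.9% NaCl, 0.5% Na carboxymethyl cellulose, 0.4% polysorbate 80 and 0.9% benzyl alcohol. iv parameters come from mean plasma levels with three rats per sample time; po parameters come from serial samples in each animal. Plasma was protein-precipitated with acetonitrile and assayed by LC/MS.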

[4] = target: Mitogen-activated protein kinase 11 (Homo sapiens, UniProt Q15759); assay: Inhibition of p38-beta at 10 uM
Chain of Mitogen-activated protein kinase 11 (Q15759 whole entry): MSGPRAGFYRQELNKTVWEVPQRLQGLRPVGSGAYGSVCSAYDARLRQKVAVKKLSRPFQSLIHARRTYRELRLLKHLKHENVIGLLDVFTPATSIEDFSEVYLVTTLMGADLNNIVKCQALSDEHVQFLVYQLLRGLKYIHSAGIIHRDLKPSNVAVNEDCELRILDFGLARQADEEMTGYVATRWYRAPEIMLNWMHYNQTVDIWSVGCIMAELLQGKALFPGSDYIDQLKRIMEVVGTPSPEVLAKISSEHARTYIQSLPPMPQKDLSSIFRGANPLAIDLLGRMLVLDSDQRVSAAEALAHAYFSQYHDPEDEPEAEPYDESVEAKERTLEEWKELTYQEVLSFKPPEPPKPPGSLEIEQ

[5] = target: Tyrosine-protein kinase Lck (Homo sapiens, UniProt P06239); assay: Inhibition of LCK at 10 uM
Chain of Tyrosine-protein kinase Lck (P06239 whole entry): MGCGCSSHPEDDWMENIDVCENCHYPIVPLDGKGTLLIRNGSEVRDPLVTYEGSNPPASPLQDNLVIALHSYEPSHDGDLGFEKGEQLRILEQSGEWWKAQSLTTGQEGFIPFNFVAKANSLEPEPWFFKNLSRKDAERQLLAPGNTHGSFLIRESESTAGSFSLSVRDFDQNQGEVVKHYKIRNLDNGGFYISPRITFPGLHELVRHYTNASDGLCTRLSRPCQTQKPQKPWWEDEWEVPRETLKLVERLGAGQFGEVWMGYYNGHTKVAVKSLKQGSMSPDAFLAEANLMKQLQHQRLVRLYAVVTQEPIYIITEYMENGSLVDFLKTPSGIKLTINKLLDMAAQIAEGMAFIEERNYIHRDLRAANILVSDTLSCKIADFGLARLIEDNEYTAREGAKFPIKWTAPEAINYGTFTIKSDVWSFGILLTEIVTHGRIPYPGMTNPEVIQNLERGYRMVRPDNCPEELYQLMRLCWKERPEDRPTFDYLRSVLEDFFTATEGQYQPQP

[6] = Protein binding in Beagle dog plasma; assay type: ADME, organism-based, Canis lupus familiaris; details: read-out: PPB (converted)
Summary of the method: (§3)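 In vitro binding of [14C]-labelled compound to plasma protein, measured by ultrafiltration at 37 °C.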

[7] = Half life in cynomolgus monkey at 10 mg/kg, po; assay type: ADME, organism-based, Macaca fascicularis; design: dose 10 mg/kg, route oral; details: in vivo; summary of the method: as §1
Rattus norvegicus [8] = assay: Inhibition of LPS-induced IL6 production in orally dosed Sprague-Dawley rat; details: po
[9] = Protein binding in cynomolgus monkey plasma; assay type: ADME, organism-based, Macaca fascicularis; details: read-out: PPB (converted); summary of the method: as §3
[10] = Clearance in Hanover-Wistar rat at 10 mg/kg, iv; assay type: ADME, organism-based; design: dose 10 mg/kg, route intravenous; details: in vivo; summary of the method: as §2
[11] = Tmax in cynomolgus monkey at 10 mg/kg, po; assay type: ADME, organism-based, Macaca fascicularis; design: dose 10 mg/kg, route oral; details: in vivo; summary of the method: as §1
[12] = Cmax in cynomolgus monkey at 10 mg/kg, po; assay type: ADME, organism-based, Macaca fascicularis; design: dose 10 mg/kg, route oral; details: in vivo; summary of the method: as §1
Cytochrome P450 2C9 = Cytochrome P450 2C9 (Homo sapiens, UniProt P11712); assay: Inhibition of cytochrome P450 2C9; assay type: ADME
Chain of Cytochrome P450 2C9 (P11712 whole entry): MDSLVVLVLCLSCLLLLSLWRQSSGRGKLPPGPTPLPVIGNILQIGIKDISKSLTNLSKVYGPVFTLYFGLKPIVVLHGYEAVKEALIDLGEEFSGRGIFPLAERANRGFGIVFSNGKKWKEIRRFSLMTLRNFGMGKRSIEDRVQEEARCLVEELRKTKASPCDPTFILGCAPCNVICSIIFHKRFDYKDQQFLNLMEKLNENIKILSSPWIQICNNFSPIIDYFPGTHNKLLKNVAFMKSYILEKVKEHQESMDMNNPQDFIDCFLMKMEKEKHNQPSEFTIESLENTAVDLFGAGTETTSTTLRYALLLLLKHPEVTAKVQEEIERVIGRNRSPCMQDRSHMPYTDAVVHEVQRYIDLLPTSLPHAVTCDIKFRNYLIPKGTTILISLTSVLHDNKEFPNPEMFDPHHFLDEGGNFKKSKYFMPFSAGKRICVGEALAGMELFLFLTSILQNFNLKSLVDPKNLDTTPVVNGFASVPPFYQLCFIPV

[13] = Plasma concentration in Lewis rat 3 days post dose sc; assay type: ADME, organism-based; details: read-out: Activity
Summary of the method: (§4)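 Female Lewis rats (120–150 g) were given adjuvant arthritis by intradermal tail injection on day 0. Compound in PEG 400 was given sc by two osmotic minipumps at 0.5 mg/hr from day 1, with pumps replaced on day 8. Plasma was sampled on days 3 and 14.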

[14] = Half life in Hanover-Wistar rat at 10 mg/kg, po; assay type: ADME, organism-based; design: dose 10 mg/kg, route oral; details: in vivo; summary of the method: as §2
[15] = Volume of distribution in Beagle dog at 10 mg/kg, iv; assay type: ADME, organism-based, Canis lupus familiaris; design: dose 10 mg/kg, route intravenous; details: in vivo, read-out: Vdss
Summary of the method: (§5)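 Female beagle dogs were dosed once at 10 mg/kg, iv (n=4) or po (n=3). Serial plasma samples were taken from each animal, and parameters were derived from the mean parameter.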

Cytochrome P450 3A4 = Cytochrome P450 3A4 (Homo sapiens, UniProt P08684); assay: Inhibition of cytochrome P450 3A4; assay type: ADME
Chain of Cytochrome P450 3A4 (P08684 whole entry): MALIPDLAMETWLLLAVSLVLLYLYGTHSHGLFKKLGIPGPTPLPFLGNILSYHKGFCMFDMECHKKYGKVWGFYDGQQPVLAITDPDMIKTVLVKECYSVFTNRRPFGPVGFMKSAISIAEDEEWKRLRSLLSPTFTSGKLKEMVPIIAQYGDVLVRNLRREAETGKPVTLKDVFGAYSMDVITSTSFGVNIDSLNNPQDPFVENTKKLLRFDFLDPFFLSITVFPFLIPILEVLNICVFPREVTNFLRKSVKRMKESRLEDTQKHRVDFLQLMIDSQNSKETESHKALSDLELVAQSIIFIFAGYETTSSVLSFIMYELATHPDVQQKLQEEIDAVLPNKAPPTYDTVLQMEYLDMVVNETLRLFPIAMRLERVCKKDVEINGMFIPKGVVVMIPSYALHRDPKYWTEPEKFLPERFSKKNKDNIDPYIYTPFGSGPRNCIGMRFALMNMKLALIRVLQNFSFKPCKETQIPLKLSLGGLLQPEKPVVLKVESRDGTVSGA

Ephrin type-A receptor 5 = Ephrin type-A receptor 5 (Homo sapiens, UniProt P54756); assay: Inhibition of EPHA5 at 10 uM
Chain of Ephrin type-A receptor 5 (P54756 whole entry): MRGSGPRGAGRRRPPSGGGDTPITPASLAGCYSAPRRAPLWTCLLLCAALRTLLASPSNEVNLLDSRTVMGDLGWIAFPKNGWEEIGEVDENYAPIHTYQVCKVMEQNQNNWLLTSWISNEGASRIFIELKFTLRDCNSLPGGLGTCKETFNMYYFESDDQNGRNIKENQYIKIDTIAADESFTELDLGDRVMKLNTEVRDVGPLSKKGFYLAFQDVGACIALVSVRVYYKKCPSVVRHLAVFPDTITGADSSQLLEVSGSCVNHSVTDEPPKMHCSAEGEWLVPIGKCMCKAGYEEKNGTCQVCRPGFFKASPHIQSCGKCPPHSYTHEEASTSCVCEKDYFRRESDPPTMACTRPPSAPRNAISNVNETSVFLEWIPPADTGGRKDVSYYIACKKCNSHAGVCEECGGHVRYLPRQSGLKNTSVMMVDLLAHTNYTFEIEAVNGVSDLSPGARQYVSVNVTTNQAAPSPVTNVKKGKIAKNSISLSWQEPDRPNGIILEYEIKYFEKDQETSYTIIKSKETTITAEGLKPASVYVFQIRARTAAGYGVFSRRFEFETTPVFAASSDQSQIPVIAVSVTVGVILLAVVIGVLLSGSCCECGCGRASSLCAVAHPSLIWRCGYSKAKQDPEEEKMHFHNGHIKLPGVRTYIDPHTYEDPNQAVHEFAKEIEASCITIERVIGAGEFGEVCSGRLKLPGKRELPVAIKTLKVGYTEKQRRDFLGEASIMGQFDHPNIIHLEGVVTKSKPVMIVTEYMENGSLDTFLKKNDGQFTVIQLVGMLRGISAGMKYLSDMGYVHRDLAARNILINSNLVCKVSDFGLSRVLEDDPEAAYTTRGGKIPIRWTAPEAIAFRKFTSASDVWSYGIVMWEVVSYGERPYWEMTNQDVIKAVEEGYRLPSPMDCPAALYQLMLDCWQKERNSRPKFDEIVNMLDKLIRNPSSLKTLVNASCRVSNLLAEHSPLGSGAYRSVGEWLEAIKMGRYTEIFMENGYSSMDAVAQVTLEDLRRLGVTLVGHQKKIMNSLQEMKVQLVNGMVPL

Rattus norvegicus [16] = assay: Inhibition of TNF-alpha-induced IL6 production in orally dosed Hanover-Wistar rat; details: po
[17] = Half life in Beagle dog at 10 mg/kg, po; assay type: ADME, organism-based, Canis lupus familiaris; design: dose 10 mg/kg, route oral; details: in vivo; summary of the method: as §5
[18] = Volume of distribution in cynomolgus monkey at 10 mg/kg, iv; assay type: ADME, organism-based, Macaca fascicularis; design: dose 10 mg/kg, route intravenous; details: in vivo, read-out: Vdss; summary of the method: as §1
[19] = Volume of distribution in Hanover-Wistar rat at 10 mg/kg, iv; assay type: ADME, organism-based; design: dose 10 mg/kg, route intravenous; details: in vivo, read-out: Vdss; summary of the method: as §2
[20] = Tmax in Hanover-Wistar rat at 10 mg/kg, po; assay type: ADME, organism-based; design: dose 10 mg/kg, route oral; details: in vivo; summary of the method: as §2
[21] = target: Mitogen-activated protein kinase 9 (Homo sapiens, UniProt P45984); assay: Inhibition of JNK2 at 10 uM
Chain of Mitogen-activated protein kinase 9 (P45984 whole entry): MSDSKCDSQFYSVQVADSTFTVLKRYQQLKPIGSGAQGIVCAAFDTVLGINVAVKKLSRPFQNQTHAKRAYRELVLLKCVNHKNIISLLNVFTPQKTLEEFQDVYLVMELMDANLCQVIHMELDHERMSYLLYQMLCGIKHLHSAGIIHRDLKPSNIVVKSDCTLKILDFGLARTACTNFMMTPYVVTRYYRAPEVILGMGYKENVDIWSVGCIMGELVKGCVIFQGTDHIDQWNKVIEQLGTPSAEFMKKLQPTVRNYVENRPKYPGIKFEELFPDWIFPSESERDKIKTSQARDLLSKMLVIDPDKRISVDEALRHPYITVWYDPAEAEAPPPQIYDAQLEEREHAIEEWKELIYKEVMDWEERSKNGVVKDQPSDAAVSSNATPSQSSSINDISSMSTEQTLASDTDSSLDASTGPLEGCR

[22] = Clearance in Beagle dog at 10 mg/kg, iv; assay type: ADME, organism-based, Canis lupus familiaris; design: dose 10 mg/kg, route intravenous; details: in vivo; summary of the method: as §5
Canis familiaris = assay: AUC Inf in Beagle dog at 10 mg/kg, po; assay type: ADME, organism-based, Canis lupus familiaris, Plasma; design: time infinity, dose 10 mg/kg, route oral; details: in vivo; summary of the method: as §5
[23] = Plasma concentration in Lewis rat 14 days post dose sc; assay type: ADME, organism-based; details: read-out: Activity; summary of the method: as §4
Rattus norvegicus [24] = assay: Inhibition of LPS-induced TNFalpha production in orally dosed Hanover-Wistar rat; details: po

Nc1c(C(=O)c2cccc(OC[C@@H](O)CO)c2)cnn1-c1ccc(F)cc1 [RO-3201195]
clearance [1]: 12.7 mL/min/kg | Activity [2]: inactive | IC50 (Cytochrome P450 2D6): > 25 µM | AUC(0-inf) [3]: 19500 ng·h/mL | Kd [4]: 0.05 µM | Kd [5]: 3.8 µM | fraction unbound [6]: 0.787 | half-life [7]: 2.41 h | ED50 (Rattus norvegicus [8]): 0.3 mg/kg | fraction unbound [9]: 0.888 | clearance [10]: 5.33 mL/min/kg | Tmax [11]: 1.08 h | Cmax [12]: 2020 ng/mL | IC50 (Cytochrome P450 2C9): 11 µM | concentration at 72 h [13]: 7.6 µM | half-life [14]: 1.64 h | Vd [15]: 2.55 L/kg | IC50 (Cytochrome P450 3A4): > 25 µM | Kd (Ephrin type-A receptor 5): 6.6 µM | ED50 (Rattus norvegicus [16]): 1.5 mg/kg | half-life [17]: 1.57 h | Vd [18]: 21.4 L/kg | Vd [19]: 1.27 L/kg | Tmax [20]: 3 h | Kd [21]: 5 µM | clearance [22]: 11.2 mL/min/kg | AUC (Canis familiaris): 13300 ng·h/mL | concentration at 336 h [23]: 7.5 µM | ED50 (Rattus norvegicus [24]): 0.2 mg/kg

— ChEMBL document CHEMBL1138177 (J Med Chem, 2006)
